Columns and labels:
U87 glioblastoma cells = assay: MTT toxicity assay, U87; type: cell-based; settings: Homo sapiens, 168 h, read-out: IC50 (MTT assay), U87, 7 days incubation
Summary of the method: (§1)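 U87 (2.5 × 10^3) or U251 (5 × 10^3) cells per well were incubated 24 h at 37 °C. Medium was then replaced with test compound at 100, 33, 10, 3.3, 1, 0.3, 0.1 and 0.03 μM, in triplicate, for 7 days at 37 °C. Cells received 10% MTT in medium for 4 h, then solubilization solution. Absorbance was read at 570 nm with 690 nm background, and percent survival calculated versus control wells.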

U87 cells = assay: Clonogenic proliferation assay, U87; type: cell-based, human; settings: U87, 10 μM for 24 h, then 14 days drug-free
Summary of the method: (§2)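 Cells were seeded in 6-well plates in 6 replicates: U87 at 5 × 10^2 cells/well, U251 at 1 × 10^3 cells/well. After 24 h at 37 °C they were exposed to 10 μM test compound or drug-free medium for 24 h. Cells were then PBS-washed and grown 14 days drug-free, stained with 0.5% crystal violet for 30 min, and colonies counted. Survival was normalized to drug-free control.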

U251 glioblastoma cells = assay: MTT toxicity assay, U251; type: cell-based; settings: Homo sapiens, U-251, 168 h, read-out: IC50 (MTT assay), U251, 7 days incubation
Summary of the method: as §1

[1] = humans, twice daily; cited from earlier work
U251 cells = assay: Clonogenic proliferation assay, U251; type: cell-based, human; settings: U251, 10 μM for 24 h, then 14 days drug-free
Summary of the method: as §2

## O=C(c1cc(Cc2n[nH]c(=O)c3ccccc23)ccc1F)N1CCN(C(=O)C2CC2)CC1 [Olaparib, 4-[3-(4-cyclopropanecarbonylpiperazine-1-carbonyl)-4-fluorobenzyl]-2H-phthalazin-1-one]
U87 glioblastoma cells
  IC50: 23.8 ± 1.3 µM
U87 cells
  decrease in number of surviving colonies: 20-30%
U251 glioblastoma cells
  IC50: 5.5 ± 1.2 µM
[1]
  maximum tolerated dose: 400 mg
U251 cells
  cell survival rate normalized to control: 46.9%
